Test results taken from paper PMC2172688 (The Journal of Cell Biology, 2003).
Blank lines part the entries; values can stand above or below the molecule they belong to.

Legend:
Tsg101 UEV domain = biological target: T1, Tsg101 UEV domain (Homo sapiens, UniProt Q99816); assay: BIAcore biosensor binding of Tsg101 UEV to immobilized GST–peptide fusions; conditions: relative to HIV-1 PTAP peptide
T1 sequence (Q99816 2-145 limits assumed): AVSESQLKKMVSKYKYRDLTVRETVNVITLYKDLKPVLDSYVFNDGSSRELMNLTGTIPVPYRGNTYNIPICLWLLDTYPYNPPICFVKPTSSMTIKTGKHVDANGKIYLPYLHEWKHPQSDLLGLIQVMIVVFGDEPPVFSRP
How it was run: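 Purified recombinant Tsg101 UEV domain was flowed over immobilized GST fusions of 10-amino-acid peptides spanning the central P(S/T)AP motifs of HIV-1 NL4–3 Gag, Tsg101 and Hrs. A mutant Gag PTAP peptide served as negative control. Binding was recorded at a range of UEV concentrations, and binding isotherms were plotted against concentration.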

[1] = biological target: GST fusion of a 10-amino acid peptide spanning the PTAP motif of human Tsg101 (human); assay: SPR
[2] = biological target: GST fusion of a 10-amino acid peptide spanning the PTAP motif of HIV-1 NL4-3 Gag (HIV-1 NL4-3); assay: SPR
[3] = biological target: GST fusion of a 10-amino acid peptide spanning the PSAP motif of human Hrs (human); assay: SPR
[4] = biological target: T2, Tsg101–Gal4p binding domain fusion, full-length wild-type Tsg101 (human, UniProt Q99816 1-390); assay: two-hybrid
T2 sequence (looked up): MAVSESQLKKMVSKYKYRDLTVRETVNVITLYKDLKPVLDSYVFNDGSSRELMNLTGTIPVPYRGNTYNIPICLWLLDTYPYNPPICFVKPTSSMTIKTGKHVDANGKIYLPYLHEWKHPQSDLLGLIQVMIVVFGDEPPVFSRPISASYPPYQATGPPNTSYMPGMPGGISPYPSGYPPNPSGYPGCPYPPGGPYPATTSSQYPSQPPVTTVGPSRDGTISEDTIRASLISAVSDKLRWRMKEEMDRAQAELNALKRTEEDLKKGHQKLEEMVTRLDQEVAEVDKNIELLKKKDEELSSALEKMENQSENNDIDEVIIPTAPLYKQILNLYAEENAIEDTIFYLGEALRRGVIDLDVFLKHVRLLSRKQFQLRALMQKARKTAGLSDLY

binding affinity weaker than Tsg101 UEV binding to the HIV-1 PTAP peptide (Tsg101 UEV domain): sevenfold
Molecule: SPTPSAPVPL [Hrs SPTPSAPVPL]

Molecule: Tsg101 UEV domain (NH2-terminal ubiquitin E2 variant domain of Tsg101) (from UniProt Q99816 2-145) (domain or fragment)
fold weaker binding affinity than for the HIV-1 PTAP peptide [1]: 4 fold | Kd [2]: 21 µM | fold weaker binding affinity than for the HIV-1 PTAP peptide [3]: 7 fold

binding affinity weaker than Tsg101 UEV binding to the HIV-1 PTAP peptide (Tsg101 UEV domain): fourfold
Molecule: VIIPTAPLYK [Tsg101 VIIPTAPLYK]

fold reduction of binding against wild-type Hrs [4]: ~2 fold
B1: Hrs^ΔPSAP, Gal4p activation domain fusion (alanine substitution of the Hrs 348PSAP351 sequence) (natural protein, human, UniProt O14964 1-777, looked up)
chain: MGRGSGTFERLLDKATSQLLLETDWESILQICDLIRQGDTQAKYAVNSIKKKVNDKNPHVALYALEVMESVVKNCGQTVHDEVANKQTMEELKDLLKRQVEVNVRNKILYLIQAWAHAFRNEPKYKVVQDTYQIMKVEGHVFPEFKESDAMFAAERAPDWVDAEECHRCRVQFGVMTRKHHCRACGQIFCGKCSSKYSTIPKFGIEKEVRVCEPCYEQLNRKAEGKATSTTELPPEYLTSPLSQQSQLPPKRDETALQEEEELQLALALSQSEAEEKERLRQKSTYTSYPKAEPMPSASSAPPASSLYSSPVNSSAPLAEDIDPELARYLNRNYWEKKQEEARKSPTAAAAVPLTEPAAQPGEGHAAPTNVVENPLPETDSQPIPPSGGPFSEPQFHNGESEESHEQFLKALQNAVTTFVNRMKSNHMRGRSITNDSAVLSLFQSINGMHPQLLELLNQLDERRLYYEGLQDKLAQIRDARGALSALREEHREKLRRAAEEAERQRQIQLAQKLEIMRQKKQEYLEVQRQLAIQRLQEQEKERQMRLEQQKQTVQMRAQMPAFPLPYAQLQAMPAAGGVLYQPSGPASFPSTFSPAGSVEGSPMHGVYMSQPAPAAGPYPSMPSTAADPSMVSAYMYPAGATGAQAAPQAQAGPTASPAYSSYQPTPTAGYQNVASQAPQSLPAISQPPQSSTMGYMGSQSVSMGYQPYNMQNLMTTLPSQDASLPPQQPYIAGQQPMYQQMAPSGGPPQQQPPVAQQPQAQGPPAQGSEAQLISFD
